LMPTP block: LMPTP phosphatase inhibitors, primary screen, biochemical, fluorescence intensity, uHTS; Low molecular weight phosphotyrosine protein phosphatase (Homo sapiens), P24666; recombinant LMPTP-A, OMFP fluorogenic substrate; inhibition, % at 20 µM; actives 0.22% (n = 360,000); AID 651560, 2012;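 active means compounds that cut the enzyme signal by at least half of the control window in the single-dose screen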;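 further: plate controls were DMSO wells with enzyme plus substrate for no effect and substrate without enzyme for full effect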
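Assay system: LMPTP-A, protein tyrosine phosphatase of low molecular weight / Medium: pH 6.0 Bis-Tris buffer with DTT and Triton X-100 / Schedule: 50 min enzyme reaction at room temperature, protected from light / Measured by: endpoint fluorescence intensity from OMFP dephosphorylation / Read-out basis: % inhibition relative to no-enzyme and uninhibited control wells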
Scp-1 inhibitor: Scp-1 phosphatase inhibitors, primary screen, biochemical, colorimetric, uHTS | Recombinant Scp1, phosphopeptide, malachite green phosphate absorbance | inhibition, % at 20 µM | actives 0.88% (n = 340,000);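 active means inhibition above about 50% at 20 µM, limit read from the data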;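 further: plate controls were DMSO wells with enzyme for no effect and wells lacking enzyme for full effect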
Target sequence (Q9GZU7 76-261 limits assumed): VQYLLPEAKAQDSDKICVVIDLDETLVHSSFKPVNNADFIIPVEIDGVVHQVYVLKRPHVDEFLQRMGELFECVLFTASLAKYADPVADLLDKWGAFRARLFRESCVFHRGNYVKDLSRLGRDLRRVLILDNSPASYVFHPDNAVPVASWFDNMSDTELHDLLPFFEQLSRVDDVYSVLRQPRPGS
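Material – SCP-1 phosphatase catalytic domain, residues 76-261 · Buffer or medium – Acidic Tris acetate buffer with magnesium and detergent · Also added – Phospho 17-mer peptide substrate · Compound – single 20 µM dose, 1% DMSO · Times – 45 min room-temperature reaction, 5 min colour, 30 min stabiliser · Technique – Phosphate-binding colour reagent, absorbance read at 630 nm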
SUMO1 PPI mod: modulators of SUMO1 protein-protein interactions, primary screen, biochemical, uHTS. Small ubiquitin-related modifier 1 (Homo sapiens), P63165. SUMO1 binding to a labelled peptide, TR-FRET, 1 h. inhibition, % at 20 µM. actives 0.33% (n = 360,000). AID 602429, 2012; in the data active means inhibition above about 37%
DSG3 Ab inh: inhibitors of pemphigus antibody binding to DSG3, primary screen, biochemical, bead-based, flow cytometry, scFv-GFP; DSG3-coupled beads, scFv-anti-DSG3-GFP binding; hits give low values; actives 0.48% (n = 310,000); Desmoglein-3 (Homo sapiens), P32926; binding (percent of control), % at 10 µM;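 active means binding more than 3 SD below its plate's average and above zero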;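 further: hits lower antibody fragment binding to DSG3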
STEP block: STEP phosphatase inhibitors, primary screen, biochemical, fluorescence intensity, uHTS. Tyrosine-protein phosphatase non-receptor type 5 (Homo sapiens), P54829. recombinant STEP, OMFP fluorogenic substrate. inhibition, % at 20 µM. actives 0.25% (n = 360,000);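 active means inhibition at 20 µM, scaled per plate between control wells, above about 37%, limit read from the data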;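 further: 0% = DMSO with enzyme and substrate and 100% = substrate only without enzyme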
Target sequence (P54829 whole entry, looked up): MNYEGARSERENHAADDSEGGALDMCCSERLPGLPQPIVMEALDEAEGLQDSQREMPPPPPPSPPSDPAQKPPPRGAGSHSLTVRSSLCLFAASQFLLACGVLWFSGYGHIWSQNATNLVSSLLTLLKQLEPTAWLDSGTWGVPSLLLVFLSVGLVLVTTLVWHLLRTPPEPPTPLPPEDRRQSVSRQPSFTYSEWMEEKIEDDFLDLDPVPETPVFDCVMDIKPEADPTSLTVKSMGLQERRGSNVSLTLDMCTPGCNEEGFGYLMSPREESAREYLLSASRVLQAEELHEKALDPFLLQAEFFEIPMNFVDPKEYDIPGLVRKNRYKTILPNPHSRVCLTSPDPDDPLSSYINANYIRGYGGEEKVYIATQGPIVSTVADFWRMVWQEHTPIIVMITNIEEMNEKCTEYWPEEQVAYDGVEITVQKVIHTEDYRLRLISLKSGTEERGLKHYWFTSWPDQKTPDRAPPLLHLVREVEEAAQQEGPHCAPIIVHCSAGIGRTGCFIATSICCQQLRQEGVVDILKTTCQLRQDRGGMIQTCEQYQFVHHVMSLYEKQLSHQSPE
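Measure: Control-normalized % inhibition with plate pattern correction | Test system: STEP phosphatase, cell-free reaction | Medium: pH 6.0 Bis-Tris with DTT and Tween 20 | Technique: Fluorescence, 480/540 nm | Times: Reaction 20 min, ambient temperature | Doses: Single compound dose of 20 µM, 1% DMSO final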
Scp1 confirm: Scp-1 phosphatase inhibitors, retest, confirmation, biochemical, colorimetric, single concentration; shares compounds with Scp-1 inhibitor; recombinant SCP-1 catalytic domain, phosphate release, malachite green absorbance; inhibition, % at 20 µM; actives 61% (n = 2,500);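 further: plate controls were DMSO with enzyme for no effect and buffer wells lacking enzyme for full effect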
Scp-1 MG ctr: colorimetric readout interference by compounds, confirmation, artefact control for Scp-1 inhibitor project, biochemical, single concentration | 2,500 tested, under 10 active | Colorimetric interference counterscreen, malachite green absorbance 630 nm | apparent inhibition (interference), % at 20 µM | shares compounds with Scp-1 inhibitor;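 further: compounds added after enzyme reaction finished so only phosphate colour detection is probed; plate controls were DMSO wells with completed Scp-1 reaction for no effect and substrate wells lacking enzyme for full effect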
Scp-1 Tm shift: Scp-1 binding by thermal shift, confirmation, orthogonal assay for Scp-1 inhibitor project, biophysical, differential scanning fluorimetry; shares compounds with Scp-1 inhibitor; Recombinant SCP1, Sypro Orange thermal shift Tm; thermal shift relative to vanadate control, % at 40 µM; actives 25% (n = 1,500); AID 540329, 2011;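 active means substances whose mean melting-temperature shift, as a percentage of the reference inhibitor's shift, reaches about 5.3%, limit read from the data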;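 further: 0% = Tm of DMSO wells and 100% = Tm with sodium orthovanadate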
* = called active by the depositor; x = no result given. A selection: hits, their analogues and other compounds. The true share with any hit is near 1.7%.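 How the source made its calls, unless noted: active means inhibition of at least 30% at 20 µM; inactive means the rest.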

SMILES | LMPTP block | Scp-1 inhibitor | SUMO1 PPI mod | DSG3 Ab inh | STEP block | Scp1 confirm | Scp-1 MG ctr | Scp-1 Tm shift
COc1ccc(-n2cccc2/C=C2\C(=N)N3N=C(C(C)C)SC3=NC2=O)cc1 | 2 | -3 | -17 | 98 | 8 | x | x | x
FC(F)(F)c1nc(-c2ccncc2)ncc1-c1nnnn1-c1ccccc1 | 0 | 78* | -10 | 105 | 4 | -16 | -12 | x
Cc1cccc(NC(=O)NCc2ccc3[nH]c(C)cc3c2)c1 | 0 | -7 | 1 | 93 | -1 | x | x | x
CCc1noc(C)c1C(=O)Nc1cc(C(F)(F)F)ccc1-n1cncn1 | -2 | 65* | -1 | 97 | 2 | -7 | -8 | x
CCOC(=O)C1=C(C)NC(=O)NC1c1ccc(Br)o1 (stereo not given) | -2 | 52* | -1 | 81 | -3 | -8 | -13 | x
CN(CC(=O)NC(=O)NCc1ccco1)Cc1nc2ccccc2c(=O)[nH]1 | 0 | 86* | 3 | 82 | 0 | 73* | -7 | -4
Cc1ccc2nc(/C(C#N)=C\c3ccc(N4CCCCC4)c([N+](=O)[O-])c3)[nH]c2c1 | 2 | 109* | -12 | 89 | 10 | 77* | -3 | 12*
CN(Cc1cnc2nc(N)nc(N)c2n1)c1ccc(C(=O)NC(CCC(=O)O)C(=O)O)cc1C(F)(F)F (stereo not given) | 25 | 50* | 12 | 88 | 4 | 3 | -8 | x
C[N+]1(CCCCSc2ccc(O)cc2)CCCCC1 | -1 | 98* | -2 | 101 | 2 | 83* | -15 | -13
CCn1c(NC)cc(=O)n(C)c1=O | 0 | 79* | 24 | 109 | -1 | -12 | -6 | x
O=C(NCCc1c[nH]c2ccccc12)c1ccc2c(c1)OCO2 | 0 | -10 | 0 | 108 | 3 | x | x | x
CC(=O)Nc1ccc(NC(=O)c2c(-c3ccccc3)noc2C)cn1 | -1 | 10 | 1 | 96 | 0 | x | x | x
O=C(c1cccc(C(F)(F)F)c1)C1CCCN(C(=O)CCCN2CCCC2=O)C1 (stereo not given) | -1 | -4 | 2 | 102 | 1 | x | x | x
O=C(O)c1ccc(-n2cc(-c3cc4ccccc4oc3=O)[nH]c2=S)cc1 | 3 | 84* | -3 | 92 | 10 | 61* | -11 | 1
CCCCCC(=O)N1CC2(CC)CN(C(=O)CCCCC)CC(CC)(C1)C2=O | -2 | -7 | 3 | 86 | -3 | x | x | x
C[C@H](CO)N1C[C@H](C)[C@@H](CN(C)C(=O)Nc2ccc(C(F)(F)F)cc2)Oc2ccc(NC(=O)C3CC3)cc2C1=O | 1 | 56* | 1 | 96 | 1 | -3 | -21 | x
COc1ccc(Nc2nnc(-c3ccncc3)s2)cc1Cl | 64* | 94* | 93* | 112 | 61* | 68* | -13 | -6
CCCCC(=O)NN(C)c1nc(-c2ccccc2)nnc1C(F)(F)F | 0 | -9 | -2 | 105 | -1 | x | x | x
N=c1c(S(=O)(=O)c2ccc(Br)cc2)cc2c(=O)n3ccccc3nc2n1Cc1ccco1 | 40 | 23 | 12 | 101 | 16 | x | x | x
O=S(=O)(c1cccs1)N1CCN(CC(O)COC2CCCc3ccccc32)CC1 (stereo not given) | -2 | -2 | -1 | 100 | 1 | x | x | x
Cc1ccc(N=C2NC(=O)S/C2=C\c2ccco2)cc1 | 63* | 97* | -3 | 104 | 35 | 57* | -13 | 4
O=C(COC(=O)c1ccc(O)cc1)Nc1ccc2[nH]c(=O)[nH]c2c1 | 0 | -5 | 7 | 102 | -1 | x | x | x
C=CCC[C@@H](Cc1ccc(F)cc1)C(=O)OC[C@H](Cc1c[nH]c2ccccc12)NC(=O)[C@H](CC=C)CC(=O)N(CCO)Cc1ccccc1 | 7 | -23 | -5 | 96 | -4 | x | x | x
CCCOCC(O)CCc1n[nH]c(=S)n1-c1ccccc1 (stereo not given) | 1 | 60* | -2 | 103 | -1 | -7 | -6 | x
O=S1(=O)NC(CC2=CCCCC2)C2CCCCC2O1 (stereo not given) | 1 | 50* | 1 | 110 | 1 | -11 | -16 | x
SMILES | LMPTP block | Scp-1 inhibitor | SUMO1 PPI mod | DSG3 Ab inh | STEP block | Scp1 confirm | Scp-1 MG ctr | Scp-1 Tm shift
O=C(c1ccccc1)c1nc[nH]c1C(=O)Nc1ccccc1 | -4 | -2 | 1 | 102 | 3 | x | x | x
CC1(C)C(C=C(Cl)Cl)C1C(=O)Nc1ccc([N+](=O)[O-])cc1 (stereo not given) | x | -7 | x | x | x | x | x | x
Cc1ccc(/C=C/C(=O)NCc2ccccn2)o1 | 1 | 72* | -2 | 102 | 0 | 59* | -13 | 3
CCOc1cc(/C=N/N=C2/NC(=O)C(CC(=O)O)S2)ccc1OCc1ccc(Cl)cc1 (stereo not given) | 1 | 75* | 0 | 86 | 6 | 69* | -11 | -14
CCCc1nnc(NC(=O)CCC(=O)NC2CCCCC2)s1 | 0 | -16 | 0 | x | 2 | x | x | x
O=C1CC(C(=O)Nc2ccc(O)c(C(=O)O)c2)C(c2ccccc2)O1 (stereo not given) | 0 | 51* | 1 | 105 | 2 | 30* | -7 | 3
O=C1CCC(CCC(=O)N2CCCC(C(=O)c3cccc(C(F)(F)F)c3)C2)=NN1 (stereo not given) | 0 | -8 | 3 | 92 | 1 | -9 | -4 | x
CCCCCCn1c(Br)nc2c1c(=O)n(C)c(=O)n2C | -1 | -8 | -3 | 102 | 4 | x | x | x
Cc1ccc(C)c(NC(=O)C2CCCN2S(=O)(=O)c2ccc3c(c2)n(C)c(=O)c(=O)n3C)c1 (stereo not given) | -1 | -7 | 7 | 94 | 0 | -6 | -10 | x
Cc1cc(C)nc(CCNC(=O)c2cc(COc3ccccc3)on2)n1 | 0 | -6 | -4 | 110 | 1 | x | x | x
CCC(Oc1ccccc1)C(=O)Nc1nc2c(s1)C(=O)CC(C)(C)C2 (stereo not given) | 0 | -8 | -5 | x | 1 | -9 | -10 | x
Cc1ccnn1-c1ccc(C(=O)N2CCCN(S(=O)(=O)c3ccc(F)cc3)CC2)cc1 | 0 | -1 | 8 | 103 | -1 | x | x | x
O=c1c2c(nc3cc(-c4ccc(Cl)cc4)[nH]n13)CCS2 | 61* | 84* | 10 | 105 | 22 | 31* | -4 | 2
